Reference: ChEMBL document CHEMBL4043223, “Structure-activity relationship study of small molecule inhibitors of the DEPTOR-mTOR interaction” (Bioorg Med Chem Lett, 2017)
Blank lines part the entries; values can stand above or below the compound they belong to. Active and inactive are the calls of the source. The calls are words filed in the database; no cut-off is given here.

Columns and labels:
RPMI-8226 [1] = test: Cytotoxicity against human RPMI8226 cells after 48 hrs by MTT assay; format: functional, cell-based; settings: RPMI-8226, 48 h
Outline: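 MTT in RPMI-8226 cells: 1–2 × 10^4 cells per well in complete medium, exposed 48 h to a range of compound concentrations. MTT reduction to formazan read at 570 nm. Quadruplicate wells per group; OD given as % of DMSO-only control set at 100%. IC50 taken from the concentration series.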

RPMI-8226 [2] = test: Anti-tumor activity against human RPMI8226 cells xenografted in mouse assessed as reduction in tumor growth at 20 mg/kg, ip administered daily for 3 days measured post last dose; format: functional, organism-based
Outline: (§1)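 Immunodeficient mice inoculated subcutaneously with 8226 myeloma cells. Once tumors reached 500 mm3, daily treatment at 20 mg/kg was started.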

[3] = Therapeutic index, ratio of IC50 for PBL (unknown origin) to IC50 for human RPMI8226 cells
Outline: (§2)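 Normal peripheral blood lymphocytes tested head-to-head with 8226 myeloma cells in 48 h MTT assays. […] Therapeutic index = IC50(PBL)/IC50(8226).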

RPMI-8226 [4] = test: Cytotoxicity against human RPMI8226 cells after 48 hrs in presence of mTOR inhibitor pp242 by MTT assay; format: functional, cell-based
[5] = biological target: DEP domain-containing mTOR-interacting protein (Homo sapiens) (UniProt Q8TB45); test: Inhibition of mTOR binding to DEPTOR in human RPMI8226 cells assessed as increase in mTORC1-associated p70 phosphorylation at 1 uM after 6 hrs by Western blot analysis; format: cell-based
DEP domain-containing mTOR-interacting protein (Homo sapiens), sequence (Q8TB45 whole entry, the tested form may be a part): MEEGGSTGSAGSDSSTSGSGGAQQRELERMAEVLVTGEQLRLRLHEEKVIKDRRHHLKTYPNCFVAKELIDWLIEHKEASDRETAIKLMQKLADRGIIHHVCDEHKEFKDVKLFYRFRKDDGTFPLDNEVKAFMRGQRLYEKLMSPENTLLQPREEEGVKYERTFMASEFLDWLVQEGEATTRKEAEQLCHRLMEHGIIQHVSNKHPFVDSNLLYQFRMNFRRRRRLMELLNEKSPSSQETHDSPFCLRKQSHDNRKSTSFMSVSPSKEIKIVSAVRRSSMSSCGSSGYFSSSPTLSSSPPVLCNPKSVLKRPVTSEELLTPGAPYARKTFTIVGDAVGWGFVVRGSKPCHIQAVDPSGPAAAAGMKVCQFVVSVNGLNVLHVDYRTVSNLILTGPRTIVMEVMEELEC
Outline: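 8226 cells exposed 6 h to compound, DMSO in untreated controls. Lysates run on 12.5% SDS-PAGE, transferred to PVDF, probed for phospho- and total p70. Densitometric phospho/total ratio expressed as fold versus parent compound B set at 1; mean ± SD, n = 4.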

RPMI-8226 [6] = test: Induction of apoptosis in human RPMI8226 cells assessed as caspase3 activation at 0.12 to 2 uM after 48 hrs by cytofix/cytoperm staining based flow cytometry; format: functional, cell-based
Outline: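 Caspase-3 flow cytometry 48 h after drug exposure of 8226 cells. 10^6 cells washed in PBS, fixed and permeabilized in cytofix/cytoperm, stained 30 min with PE-conjugated anti-active-caspase-3 (1:5 dilution). % apoptosis = drug-treated minus DMSO-control positives; mean ± SD, n = 4.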

PBL = test: Cytotoxicity against PBL (unknown origin) after 48 hrs by MTT assay; format: cell-based; outline: as §2
Mus musculus [7] = test: Toxicity in mouse xenografted with human RPMI8226 cells assessed as effect on RBC level at 20 mg/kg, ip administered daily for 3 days measured post last dose; format: organism-based; settings: in vivo, 72 h; outline: as §1
[8] = biological target: DEP domain-containing mTOR-interacting protein (Homo sapiens) (UniProt Q8TB45); test: Inhibition of mTOR binding to DEPTOR in human RPMI8226 cells at 0.5 uM treated 6 hrs followed by DEPTOR immunoprecipitation by immunoblotting analysis; format: cell-based
Outline: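 Co-immunoprecipitation: 8226 cells treated 6 h with DMSO or 0.5 µM compound. DEPTOR immunoprecipitated; precipitates immunoblotted for DEPTOR and bound mTOR.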

RPMI-8226 [9] = test: Cytotoxicity against RAPTOR knockdown human RPMI8226 cells at 0.12 to 1 uM after 48 hrs by MTT assay; format: functional, cell-based
Outline: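 8226 cells infected with lentivirus carrying shRAPTOR or control shSCRAMBLE, knockdown confirmed by immunoblot. Cells then incubated with increasing compound concentrations; MTT read-out after 48 h, formazan at 570 nm, as % of DMSO control.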

Mus musculus [10] = test: Toxicity in mouse xenografted with human RPMI8226 cells assessed as effect on platelet level at 20 mg/kg, ip administered daily for 3 days measured post last dose; format: organism-based; settings: in vivo, 72 h; outline: as §1
[11] = biological target: DEP domain-containing mTOR-interacting protein (Homo sapiens) (UniProt Q8TB45); test: Inhibition of DEPTOR in human RPMI8226 cells assessed as upregulation of mTORC1-dependant p21 expression at 0.5 to 2 uM after 6 hrs by Western blot analysis; format: cell-based
MM1.S = test: Cytotoxicity against human MM1S cells after 48 hrs by MTT assay; format: functional, cell-based
Outline: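 MM1.S myeloma cells (DEPTOR-over-expressing) in 48 h MTT: 1–2 × 10^4 cells per well, graded compound concentrations, formazan at 570 nm. Quadruplicate wells; survival as % of DMSO control; IC50 derived from the concentration range.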

RPMI-8226 [12] = test: Induction of apoptosis in human RPMI8226 cells assessed as caspase3 activation in presence of mTOR inhibitor pp242 by cytofix/cytoperm staining based flow cytometry; format: functional, cell-based
[13] = biological target: DEP domain-containing mTOR-interacting protein (Homo sapiens) (UniProt Q8TB45); test: Inhibition of mTOR binding to DEPTOR in human RPMI8226 cells assessed as increase in mTORC1-associated 4E-BP1 phosphorylation by Western blot analysis; format: cell-based
Homo sapiens = organism: Homo sapiens; test: Activation of mTORC1 in DEPTOR knockdown human RPMI8226 cells assessed as increase in p70 phosphorylation
Outline: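 DEPTOR silenced in 8226 cells by shRNA lentivirus, with shScramble-transfected cells as control. Cells drug-treated, then p70 phosphorylation assessed by immunoblot.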

[14] = biological target: DEP domain-containing mTOR-interacting protein (Homo sapiens) (UniProt Q8TB45); test: Inhibition of mTOR binding to DEPTOR in human RPMI8226 cells assessed as increase in mTORC2-associated SGK phosphorylation by Western blot analysis; format: cell-based
[15] = biological target: DEP domain-containing mTOR-interacting protein (Homo sapiens) (UniProt Q8TB45); test: Inhibition of mTOR binding to DEPTOR in human RPMI8226 cells assessed as increase in mTORC1-associated p70 phosphorylation at […] after 6 hrs by Western blot analysis; format: cell-based
[16] = biological target: DEP domain-containing mTOR-interacting protein (Homo sapiens) (UniProt Q8TB45); test: Inhibition of mTOR binding to DEPTOR in human RPMI8226 cells assessed as increase in mTORC1-associated S6 phosphorylation by Western blot analysis; format: cell-based
Mus musculus [17] = test: Toxicity in mouse xenografted with human RPMI8226 cells assessed as effect on WBC level at 20 mg/kg, ip administered daily for 3 days measured post last dose; format: organism-based; settings: in vivo, 72 h; outline: as §1
[18] = biological target: DEP domain-containing mTOR-interacting protein (Homo sapiens) (UniProt Q8TB45); test: Inhibition of mTOR binding to DEPTOR in human RPMI8226 cells assessed as decrease in AKT phosphorylation at […] residue by Western blot analysis; format: cell-based
[19] = biological target: DEP domain-containing mTOR-interacting protein (Homo sapiens) (UniProt Q8TB45); test: Inhibition of mTOR binding to DEPTOR in human RPMI8226 cells assessed as increase in mTORC2-associated AKT phosphorylation at S473 residue by Western blot analysis; format: cell-based
RPMI-8226 [20] = test: Cytotoxicity against human RPMI8226 cells at 0.5 uM after 6 hrs by MTT assay; format: cell-based; settings: rpmi-8226, 6 h
RPMI-8226 [21] = test: Cytotoxicity against human RPMI8226 cells at 0.05 to 0.2 uM after 6 hrs by MTT assay; format: cell-based; settings: rpmi-8226, 6 h
RPMI-8226 [22] = test: Cytotoxicity against human RPMI8226 cells at 1 to 2 uM after 6 hrs by MTT assay; format: cell-based; settings: rpmi-8226, 6 h

SMILES: ON=C1C(Cl)=C(Cl)C(Cl)=C1Cl
IC50 (RPMI-8226 [1]): > 5000 nM

SMILES: COC1(OC)C(Cl)=C(Cl)C(Cl)=C1Cl
IC50 (RPMI-8226 [1]): > 5000 nM

inhibition [5]: Active
inhibition [8]: Active
inhibition [11]: Active
inhibition [13]: Active
Activity (Homo sapiens): inactive
inhibition [14]: Active
inhibition [15]: Active
inhibition [16]: Active
inhibition [18]: Active
inhibition [19]: Active
SMILES: FC(F)(F)c1cccc(NN=C2C(Cl)=C(Cl)C(Cl)=C2Cl)c1
Activity (RPMI-8226 [2]): Active
Ratio IC50 [3]: 136
IC50 (RPMI-8226 [1]): 110 to 170 nM
Activity (RPMI-8226 [4]): inactive
Activity (RPMI-8226 [6]): Active
IC50 (PBL): 15000 nM
Activity (Mus musculus [7]): Non-Toxic
Activity (RPMI-8226 [9]): inactive
Activity (Mus musculus [10]): Non-Toxic
IC50 (MM1.S): 1000 nM
Activity (RPMI-8226 [12]): inactive
Activity (Mus musculus [17]): Non-Toxic

inhibition [5]: Active
inhibition [8]: Active
inhibition [11]: Active
inhibition [13]: Active
inhibition [14]: Active
inhibition [15]: Active
inhibition [16]: Active
inhibition [18]: Active
inhibition [19]: Active
SMILES: CC(C)(C)OC(=O)NN=C1C(Cl)=C(Cl)C(Cl)=C1Cl
Ratio IC50 [3]: 45.5
IC50 (RPMI-8226 [1]): 100 to 110 nM
Activity (RPMI-8226 [4]): inactive
Activity (RPMI-8226 [6]): Active
IC50 (PBL): 5000 nM
Activity (RPMI-8226 [9]): inactive
IC50 (MM1.S): 600 nM
Activity (RPMI-8226 [12]): inactive

SMILES: Fc1cccc(NN=C2c3ccccc3-c3ccccc32)c1
IC50 (RPMI-8226 [1]): > 5000 nM
IC50 (MM1.S): > 5000 nM

SMILES: ClC1=C(Cl)C(Cl)=C(Cl)C1=NNC1CCCCC1
IC50 (RPMI-8226 [1]): 3000 to 5000 nM
IC50 (MM1.S): > 3000 nM

SMILES: Cc1ccc(C(=O)N(N=C2C(Cl)=C(Cl)C(Cl)=C2Cl)C(=O)c2ccc(C)cc2)cc1
IC50 (RPMI-8226 [1]): 500 nM
IC50 (MM1.S): 500 nM

SMILES: Fc1ccccc1NN=C1C(Cl)=C(Cl)C(Cl)=C1Cl
IC50 (RPMI-8226 [1]): > 3000 nM
IC50 (MM1.S): > 3000 nM

inhibition [5]: Active
inhibition [8]: Active
inhibition [15]: Active
SMILES: Fc1ccc(NN=C2C(Cl)=C(Cl)C(Cl)=C2Cl)cc1
Ratio IC50 [3]: 33
IC50 (RPMI-8226 [1]): 600 to 700 nM
Activity (RPMI-8226 [6]): Active
IC50 (PBL): 20000 nM
Activity (RPMI-8226 [9]): inactive
IC50 (MM1.S): 1300 nM

SMILES: CC(C)(C)NN=C1C(Cl)=C(Cl)C(Cl)=C1Cl
IC50 (RPMI-8226 [1]): 3000 to 5000 nM
IC50 (MM1.S): > 3000 nM

SMILES: O=C(NN=C1C(Cl)=C(Cl)C(Cl)=C1Cl)c1ccccc1
Activity (RPMI-8226 [20]): Toxic
IC50 (RPMI-8226 [1]): 600 nM
Activity (RPMI-8226 [21]): Non-Toxic
Activity (RPMI-8226 [22]): Toxic
IC50 (MM1.S): 800 nM

SMILES: NN=C1c2ccccc2-c2ccccc21
IC50 (RPMI-8226 [1]): > 5000 nM

SMILES: C#CC(C)(C)OC(=O)NN=C1C(Cl)=C(Cl)C(Cl)=C1Cl
IC50 (RPMI-8226 [1]): > 5000 nM

SMILES: ClC1=C(Cl)C(Cl)=C(Cl)C1=NNc1ccccc1
IC50 (RPMI-8226 [1]): 600 to 700 nM
IC50 (MM1.S): 2000 nM

SMILES: COc1cccc(NN=C2C(Cl)=C(Cl)C(Cl)=C2Cl)c1
IC50 (RPMI-8226 [1]): > 3000 nM
IC50 (MM1.S): > 3000 nM
